Data set [1] in a line: Half life in CD1 mouse at 3 mg/kg, iv. The data set is classed as ADME, organism-based. Further details: dose 3 mg/kg, route intravenous. Particulars: in vivo. The procedure, abridged: (§1)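 Mouse PK: oral dose 10 mg/kg in 2.5% EtOH, 1 drop Tween-80, 25% PEG400 in PBS; iv dose 3 mg/kg in 2.5% EtOH, 5% DMSO, 1 drop Tween-80, 25% PEG400 in PBS. Oral bioavailability, iv half-life, oral AUC and Cmax derived from plasma profiles.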

A short description of data set [2]: Cmax in CD1 mouse at 10 mg/kg, po. It is filed as ADME, organism-based. Set-up: dose 10 mg/kg, route oral. Particulars: in vivo. The procedure, abridged:
as §1

Data set [3] is described as follows: Oral bioavailability in CD1 mouse at 10 mg/kg. The data set is classed as ADME, organism-based. Particulars: in vivo. The procedure, abridged: as §1
Data set [4] is described as follows: AUC in CD1 mouse at 10 mg/kg, po. The data set is classed as ADME, organism-based. Further details: dose 10 mg/kg, route oral. To be noted: plasma. In a few lines: as §1
Data set [5] concerns the target Poly [ADP-ribose] polymerase 2 (Homo sapiens, UniProt Q9UGN5). Nature of the data set: Inhibition of human recombinant PARP2.
Data set [6] can be described thus: Clearance in cynomolgus monkey at 2.5 mg/kg. The data set is classed as ADME, organism-based, Macaca fascicularis. Particulars: in vivo. Further details: dose 2.5 mg/kg.
Data set [7] is described as follows: AUC in cynomolgus monkey at 2.5 mg/kg, po. It is filed as ADME, organism-based, Macaca fascicularis. Further details: dose 2.5 mg/kg, route oral. Particulars: plasma.
A short description of data set [8]: Cmax in Beagle dog at 2.5 mg/kg, po. The data set is classed as ADME, organism-based, Canis lupus familiaris. Set-up: dose 2.5 mg/kg, route oral. Particulars: in vivo.
The nature of data set [9]: Half life in Sprague-Dawley rat at 5 mg/kg, iv. The data set is classed as ADME, organism-based. Further details: dose 5 mg/kg, route intravenous. To be noted: in vivo.
A short description of data set [10]: Cmax in cynomolgus monkey at 2.5 mg/kg, po. The data set is classed as ADME, organism-based, Macaca fascicularis. Set-up: dose 2.5 mg/kg, route oral. Particulars: in vivo.
Data set [11] in a line: Cmax in Sprague-Dawley rat at 5 mg/kg, po. Particulars: in vivo. Set-up: dose 5 mg/kg, route oral. It is filed as ADME, organism-based.
Data set [12] is described as follows: Clearance in Beagle dog at 2.5 mg/kg. It is filed as ADME, organism-based, Canis lupus familiaris. Further details: dose 2.5 mg/kg. To be noted: in vivo.
Data set [13] in a line: Volume of distribution at steady state in cynomolgus monkey at 2.5 mg/kg. Particulars: in vivo, read-out: Vdss. The data set is classed as ADME, organism-based, Macaca fascicularis. Set-up: dose 2.5 mg/kg.
The nature of data set [14]: AUC in Beagle dog at 2.5 mg/kg, po. It is filed as ADME, organism-based, Canis lupus familiaris. Further details: dose 2.5 mg/kg, route oral. Particulars: plasma.
Data set [15] in a line: Half life in cynomolgus monkey at 2.5 mg/kg, iv. The data set is classed as ADME, organism-based, Macaca fascicularis. Further details: dose 2.5 mg/kg, route intravenous. To be noted: in vivo.
Data set [16] is described as follows: Oral bioavailability in cynomolgus monkey at 2.5 mg/kg. The data set is classed as ADME, organism-based, Macaca fascicularis. Particulars: in vivo.
Data set [17] in a line: Clearance in Sprague-Dawley rat at 5 mg/kg. It is filed as ADME, organism-based. Set-up: dose 5 mg/kg. To be noted: in vivo.
Data set [18] can be described thus: Volume of distribution at steady state in Beagle dog at 2.5 mg/kg. It is filed as ADME, organism-based, Canis lupus familiaris. Further details: dose 2.5 mg/kg. Particulars: in vivo, read-out: Vdss.
Data set [19] in a line: Clearance in CD1 mouse at 10 mg/kg. It is filed as ADME, organism-based. Set-up: dose 10 mg/kg. To be noted: in vivo. In a few lines: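 Mouse pharmacokinetics. Oral dose of 10 mg/kg in 2.5% EtOH, 1 drop Tween-80 and 25% PEG400 in PBS. Intravenous dose of 3 mg/kg in 2.5% EtOH, 5% DMSO, 1 drop Tween-80 and 25% PEG400 in PBS.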
Data set [20] can be described thus: Oral bioavailability in Sprague-Dawley rat at 5 mg/kg. To be noted: in vivo. It is filed as ADME, organism-based.
Data set [21] in a line: Volume of distribution at steady state in Sprague-Dawley rat at 5 mg/kg. Particulars: in vivo, read-out: Vdss. Set-up: dose 5 mg/kg. It is filed as ADME, organism-based.
The nature of data set [22]: Half life in Beagle dog at 2.5 mg/kg, iv. The data set is classed as ADME, organism-based, Canis lupus familiaris. Set-up: dose 2.5 mg/kg, route intravenous. Particulars: in vivo.
The nature of data set [23]: AUC in Sprague-Dawley rat at 5 mg/kg, po. The data set is classed as ADME, organism-based. Further details: dose 5 mg/kg, route oral. To be noted: plasma.
The nature of data set [24]: Volume of distribution at steady state in CD1 mouse at 10 mg/kg. It is filed as ADME, organism-based. Set-up: dose 10 mg/kg. To be noted: in vivo, read-out: Vdss.
Data set [25] is described as follows: Oral bioavailability in Beagle dog at 2.5 mg/kg. The data set is classed as ADME, organism-based, Canis lupus familiaris. To be noted: in vivo.
Another data set concerns MX1. In words: animal or person. To be noted: Mus musculus, MX1, ip, 816 h, read-out: TGI.
Data set [26] concerns B16-F10. Nature of the data set: Antitumor activity against mouse B16F10 cells xenografted in C57BL/6 mouse assessed as tumor volume at 50 mg/kg/day, po after 14 days. The data set is classed as functional.
In data set [27] the test system is B16-F10. Nature of the data set: Antitumor activity against mouse B16F10 cells xenografted in C57BL/6 mouse assessed as tumor volume at 50 mg/kg/day, po after 17 days. The data set is classed as functional.
Data set [28] deals with B16-F10. Nature of the data set: Antitumor activity against mouse B16F10 cells xenografted in C57BL/6 mouse assessed as growth inhibition at 50 mg/kg/day, po after 14 days relative to control. The data set is classed as functional. To be noted: B16-F10, 336 h, read-out: TGI.

As usually defined, the half-life is how long it takes for the measured level to halve. By Cmax is commonly meant the highest concentration seen after dosing. In general, bioavailability refers to the share of a dose that reaches the circulation, judged against a reference dose that is usually intravenous. The term AUC denotes the area under the concentration-time curve, a measure of exposure. One may read the Ki as the dissociation constant of the complex between target and ligand, obtained from inhibition or displacement. As usually defined, the clearance is the volume of plasma or blood freed of the substance per unit of time.

SMILES strings stand for the structures.

Chain of Poly [ADP-ribose] polymerase 2 (Q9UGN5 whole entry): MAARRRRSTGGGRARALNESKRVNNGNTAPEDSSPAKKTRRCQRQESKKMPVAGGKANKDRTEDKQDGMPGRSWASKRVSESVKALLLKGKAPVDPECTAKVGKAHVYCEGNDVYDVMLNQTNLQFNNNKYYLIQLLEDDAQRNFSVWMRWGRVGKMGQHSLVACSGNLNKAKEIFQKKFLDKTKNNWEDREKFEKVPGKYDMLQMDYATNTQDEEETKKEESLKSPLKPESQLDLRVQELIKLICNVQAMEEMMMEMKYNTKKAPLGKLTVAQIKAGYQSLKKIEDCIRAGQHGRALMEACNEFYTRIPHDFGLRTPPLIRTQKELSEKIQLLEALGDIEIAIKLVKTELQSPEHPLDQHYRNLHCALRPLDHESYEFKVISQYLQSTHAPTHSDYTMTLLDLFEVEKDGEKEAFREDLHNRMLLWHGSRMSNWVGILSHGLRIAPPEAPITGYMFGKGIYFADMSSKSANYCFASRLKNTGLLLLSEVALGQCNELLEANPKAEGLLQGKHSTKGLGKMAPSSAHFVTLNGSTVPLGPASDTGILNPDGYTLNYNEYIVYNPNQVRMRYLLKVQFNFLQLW

`C[C@]1(c2nc3c(C(N)=O)cc(F)cc3[nH]2)CCCN1` gave a half-life in [1] of 0.5 h. Besides, in data set [2], the Cmax came out at 1000 ng/mL. Besides, the bioavailability in [3] was 100%. Further, the AUC in data set [4] was determined as 1500 ng·h/mL. Besides, the inhibition constant Ki in data set [5] was 4 nM.
Consider `CC1(c2nc3c(C(N)=O)cccc3[nH]2)CCNCC1`, for which, in [1], the half-life is 1.2 h. For the same compound, the peak level in data set [2] (Cmax) was 100 ng/mL. In data set [3], this compound displayed a bioavailability of 20%. Moreover, the exposure (AUC) in data set [4] worked out at 400 ng·h/mL. Further, the inhibitory constant (Ki) in data set [5] turned out to be 2 nM.
Take `CC(C)N1CCC(C)(c2nc3c(C(N)=O)cccc3[nH]2)C1` (stereo unspecified): the half-life in [1] is 1.4 h. Besides, in [2], the highest concentration (Cmax) turned out to be 500 ng/mL. Further, the bioavailability in data set [3] was 100%. This compound had an AUC in data set [4] of 1000 ng·h/mL.
Turning to `C[C@@]1(c2nc3c(C(N)=O)cccc3[nH]2)CCCN1`, the clearance in data set [6] was 23.3 mL/min/kg; in data set [12] it was 15 mL/min/kg; in data set [17], 33.3 mL/min/kg; in [19] it was 103 mL/min/kg. For the same compound, the half-life is 1.2 h in data set [1], 2.4 h in data set [9], 1.5 h in data set [15] and 2.2 h in [22]. Moreover, the Cmax in data set [2] was 800 ng/mL; in data set [8], 500 ng/mL; in data set [10], 200 ng/mL; in [11], 600 ng/mL. Further, the AUC in data set [7] turned out to be 700 ng·h/mL; in data set [14], 1400 ng·h/mL; in data set [23], 1900 ng·h/mL; in data set [4], 1100 ng·h/mL. In addition, the bioavailability stood at 66% in data set [3], 39% in data set [16], 72% in [20] and 48% in [25]. For the same compound, the Vd in data set [13] was found to be 3 L/kg; in data set [18] it was 2.9 L/kg; in data set [21] it was 7.5 L/kg; in [24], 10.3 L/kg.
In turn, `CN1CCCC1(C)c1nc2c(C(N)=O)cccc2[nH]1` (stereo unspecified) had a half-life in data set [1] of 0.55 h. The same compound had a maximum concentration (Cmax) in data set [2] of 100 ng/mL. This compound also registered a bioavailability in data set [3] of 36%. For the same compound, the AUC in data set [4] was determined as 200 ng·h/mL.
Regarding `CC1(c2nc3c(C(N)=O)cccc3[nH]2)CCCCN1` (stereo unspecified), the half-life in [1] is 1.5 h. Besides, in [2], the highest concentration (Cmax) worked out at 500 ng/mL. The compound also displayed a bioavailability in [3] of 93%. The compound further registered an AUC in data set [4] of 1500 ng·h/mL.
Turning to `CC1(c2nc3c(C(N)=O)cccc3[nH]2)CCNC1` (stereo unspecified), the Ki in data set [5] came to 2 nM.
`O=P1(N(CCCl)CCCl)NCCCO1` (stereo unspecified) [CYCLOPHOSPHAMIDE ANHYDROUS]: the inhibition in vivo at 12.5 mg/kg/day in the data set with MX1 stood at 73%.
As to `Cn1nnc2c(C(N)=O)ncn2c1=O` [TEMOZOLOMIDE], the Activity with B16-F10 [26] is on record as 1198 mm3; with B16-F10 [27] it was 2318 mm3. Moreover, the inhibition in vivo at 50 mg/kg/day in the data set with B16-F10 [28] came to 65%.

The record behind these values is ChEMBL document CHEMBL1139389, “Discovery of the Poly(ADP-ribose) polymerase (PARP) inhibitor 2-[(R)-2-methylpyrrolidin-2-yl]-1H-benzimidazole-4-carboxamide (ABT-888) for the treatment of cancer” (J Med Chem, 2009).
